{"data": "Results pooled from the literature", "ABCG2": "Broad substrate specificity ATP-binding cassette transporter ABCG2 (ABCG2, Homo sapiens, UniProt Q9UNQ0)", "note": "Each line is one published result; the experiments were not run side by side."}
{"SMILES": "C=CC1(C)CC(OC(=O)CSCCCCCN(C)C)C2(C)C(C)CCC3(CCC(=O)C32)C(C)C1O (stereo not shown)", "tested on": "K562", "assay": "cell growth or viability", "quantity": "IC50", "result": "9.67 µM"}
{"SMILES": "Cc1noc(C)c1Cn1cc(N2C(=O)CN(Cc3cccc(O)c3)C2=O)cn1", "test system": "male Sprague-Dawley rat, plasma", "conditions": "oral, 100 mg/kg, 12 h", "quantity": "concentration", "result": "11.4 ng/mL"}
{"SMILES": "CCOC(=O)[C@@]12C[C@@H]1[C@@H](n1ccc3c(NC)nc(C#Cc4ccc(Cl)s4)nc31)[C@H](O)[C@@H]2O", "test system": "male Sprague-Dawley rat, plasma", "conditions": "oral, 3 mg/kg, 8 h", "quantity": "concentration", "result": "3.68 ng/mL"}
{"SMILES": "COc1ccc2c(c1)CCc1c(C(=O)NCCc3nc4cc(C)ccc4[nH]3)n[nH]c1-2", "tested on": "K562", "assay": "cell growth or viability", "quantity": "IC50", "result": "< 1.32 µM"}
{"SMILES": "CCc1cc(-c2noc(-c3cc(OC)nc(C4CCCC4)c3)n2)cc(C)c1OC[C@@H](O)CO", "test system": "Wistar rat, plasma", "conditions": "oral, 1 mg/kg, 6 h, single dose", "quantity": "concentration", "result": "41.1 ng/mL"}
{"SMILES": "CO[C@H](C(=O)N1Cc2c(-c3ccc(C(=O)N4CCCc5ccccc54)cn3)cnn2C[C@H]1C(C)C)c1cnn(C)c1 (single isomer, unassigned)", "tested on": "ABCG2", "test system": "dog, MDCK-MDR1", "quantity": "Papp B→A", "result": "30.6 ×10⁻⁶ cm/s"}
{"SMILES": "COc1cccc(-c2n[nH]c(SCc3ccccn3)n2)c1OC", "test system": "female Sprague-Dawley rat, plasma", "conditions": "intravenous, 1 mg/kg, 8 h, single dose", "quantity": "concentration", "result": "24.7 ng/mL"}
{"SMILES": "CN1CCN=C1c1ccc(NC(=O)c2ccc(C(=O)Nc3ccc(C4=NCCN4C)cc3)cc2)cc1", "tested on": "K562", "assay": "cell growth or viability", "quantity": "IC50", "result": "171 µM"}
{"SMILES": "CO[C@H](C(=O)N1Cc2c(-c3ccc(C(=O)N4CCCc5ccccc54)cc3)cnn2C[C@H]1C(C)C)c1ccccc1 (single isomer, unassigned)", "tested on": "ABCG2", "test system": "dog, MDCK-MDR1", "quantity": "Papp B→A", "result": "8.4 ×10⁻⁶ cm/s"}
{"SMILES": "Nc1ccc(S(=O)(=O)NC(=O)/C=C\\c2ccccc2Cl)cc1", "tested on": "K562", "assay": "cell growth or viability", "quantity": "IC50", "result": "> 200 µM"}
{"SMILES": "COc1ccc2c(=O)n(C)c(-c3ccccc3)nc2c1", "test system": "male Sprague-Dawley rat, lung", "conditions": "oral, 30 mg/kg, 15 min, single dose", "quantity": "concentration", "result": "15.3 ng/g"}
{"SMILES": "C[C@H](C(=O)N1Cc2c(-c3ccc(C(=O)N4CCCc5ccccc54)cc3)cnn2C[C@H]1C)c1ccccc1", "tested on": "ABCG2", "test system": "dog, MDCK-MDR1", "quantity": "Papp B→A", "result": "8.4 ×10⁻⁶ cm/s"}
{"SMILES": "CCCN/C(=N/C)c1ccc(NC(=O)c2ccc(C(=O)Nc3ccc(/C(=N\\C)NCCC)cc3)cc2)cc1", "tested on": "K562", "assay": "cell growth or viability", "quantity": "IC50", "result": "10.1 µM"}
{"SMILES": "CO[C@H](C(=O)N1Cc2c(-c3ccc(C(=O)N4CCCc5ccccc54)cc3)cnn2C[C@H]1C(C)C)c1cnn(C)c1 (single isomer, unassigned)", "tested on": "ABCG2", "test system": "dog, MDCK-MDR1", "quantity": "Papp B→A", "result": "26.1 ×10⁻⁶ cm/s"}
{"SMILES": "O=C(O)CSc1nnc(Br)n1-c1ccc(C2CC2)c2ccccc12", "tested on": "ABCG2", "assay": "transporter uptake, inhibitor", "test system": "Caco-2", "conditions": "100 µM, 2 h", "quantity": "inhibition", "result": "38%"}
{"SMILES": "C/C(O)=C(\\C#N)C(=O)Nc1ccc(C(F)(F)F)cc1", "tested on": "ABCG2", "test system": "Caco-2", "conditions": "1 µM, 2 h, pH 7.4", "quantity": "Papp B→A", "result": "33.4 ×10⁻⁶ cm/s"}
